Reference: ChEMBL document CHEMBL1149285, “Identification of novel parasitic cysteine protease inhibitors using virtual screening. 1. The ChemBridge database” (J Med Chem, 2004)
The source made the active and inactive calls. The calls are words filed in the database; no cut-off is given here.

How the values were obtained:
[1] = target: T1, Falcipain 2 (Plasmodium falciparum, UniProt Q9N6S8); assay: Inhibition of Plasmodium falciparum recombinant falcipain-2
T1 sequence (Q9N6S8 whole entry): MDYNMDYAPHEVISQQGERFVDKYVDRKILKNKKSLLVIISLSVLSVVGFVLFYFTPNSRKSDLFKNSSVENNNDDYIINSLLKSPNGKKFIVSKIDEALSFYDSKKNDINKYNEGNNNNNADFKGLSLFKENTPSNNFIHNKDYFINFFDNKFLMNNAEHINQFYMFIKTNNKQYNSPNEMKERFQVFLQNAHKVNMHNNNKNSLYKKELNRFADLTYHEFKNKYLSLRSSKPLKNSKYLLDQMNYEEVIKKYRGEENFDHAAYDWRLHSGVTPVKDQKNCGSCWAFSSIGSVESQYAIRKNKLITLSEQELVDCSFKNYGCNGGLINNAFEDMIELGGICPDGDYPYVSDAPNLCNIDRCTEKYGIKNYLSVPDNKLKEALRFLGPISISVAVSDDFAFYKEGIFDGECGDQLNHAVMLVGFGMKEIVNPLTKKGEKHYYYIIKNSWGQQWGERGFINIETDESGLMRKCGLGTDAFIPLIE
How it was run: (§1)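 Equal amounts of recombinant enzyme preincubated 30 min at room temperature with serial inhibitor dilutions from DMSO stocks (DMSO at most 1% in assay) in 100 mM sodium acetate pH 5.5, 10 mM dithiothreitol. Z-Leu-Arg-AMC then added to 25 μM final; fluorescence followed 15 min at room temperature. IC50 taken from percent activity versus concentration plots.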

[2] = target: T2, Cysteine protease falcipain-3 (Plasmodium falciparum, UniProt Q9NBA7); assay: Inhibition of Plasmodium falciparum recombinant falcipain-3; how it was run: as §1
T2 sequence (Q9NBA7 whole entry): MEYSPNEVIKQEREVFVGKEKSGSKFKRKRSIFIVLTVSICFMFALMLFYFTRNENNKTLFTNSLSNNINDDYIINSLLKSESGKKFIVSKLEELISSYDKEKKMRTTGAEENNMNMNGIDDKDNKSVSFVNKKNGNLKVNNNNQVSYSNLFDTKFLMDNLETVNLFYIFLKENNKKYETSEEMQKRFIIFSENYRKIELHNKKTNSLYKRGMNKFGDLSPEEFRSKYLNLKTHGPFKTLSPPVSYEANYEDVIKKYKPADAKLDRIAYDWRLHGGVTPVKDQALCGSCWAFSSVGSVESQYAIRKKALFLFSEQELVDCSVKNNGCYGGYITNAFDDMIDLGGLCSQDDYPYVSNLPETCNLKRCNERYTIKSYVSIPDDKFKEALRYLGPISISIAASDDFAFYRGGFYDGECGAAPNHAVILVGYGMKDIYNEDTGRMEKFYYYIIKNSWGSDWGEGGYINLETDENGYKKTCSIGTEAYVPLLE

[3] = test system: Plasmodium falciparum; assay: Antiplasmodial activity against chloroquine-sensitive Plasmodium falciparum D6 after 48 hrs as LDH reporter activity; format: functional, organism-based; details: D6, 48 h
How it was run: (§2)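 Asynchronous P. falciparum cultures (2% hematocrit, 2% parasitemia) were exposed to compound dilutions prepared in DMSO. They were incubated 48 h at 37 °C in a humidified chamber under 90% N2, 5% CO2, 5% O2. Growth was read as parasite lactate dehydrogenase activity using Malstat reagent. Medium-only and erythrocyte-only wells were included, with chloroquine and artemisinin as positive and DMSO as negative controls.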

[4] = test system: Plasmodium falciparum; assay: Antiplasmodial activity against chloroquine-resistant Plasmodium falciparum W2 as LDH activity after 48 hrs; format: functional, organism-based; details: W2, 48 h; how it was run: as §2
[5] = target: T3, Cysteine protease (Leishmania donovani) (UniProt Q95WR6); assay: (§3) Inhibition of Leishmania donovani cysteine protease
T3 sequence (whole entry): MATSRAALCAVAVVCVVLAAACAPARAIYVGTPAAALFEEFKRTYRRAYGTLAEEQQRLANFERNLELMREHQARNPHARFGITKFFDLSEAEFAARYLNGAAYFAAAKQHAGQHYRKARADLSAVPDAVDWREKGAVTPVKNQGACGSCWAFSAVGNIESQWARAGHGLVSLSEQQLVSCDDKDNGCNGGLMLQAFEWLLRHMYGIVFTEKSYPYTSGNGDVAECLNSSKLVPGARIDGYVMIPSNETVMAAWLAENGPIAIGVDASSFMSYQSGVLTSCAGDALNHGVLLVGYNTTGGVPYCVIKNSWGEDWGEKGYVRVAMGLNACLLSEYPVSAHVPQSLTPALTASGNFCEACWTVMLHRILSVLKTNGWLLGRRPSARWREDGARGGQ

[6] = test system: Leishmania donovani; assay: Antileishmanial activity against Leishmania donovani promastigotes after 72 hrs by Alamar blue assay; format: functional, organism-based
How it was run: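 L. donovani promastigote culture at 2 × 10⁶ cells/mL given diluted compounds, incubated 72 h at 26 °C; growth read by Alamar blue. Pentamidine and amphotericin B as reference agents; IC50 computed from growth inhibition curve.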

[7] = test system: Vero; assay: Cytotoxicity against Vero cells at 23.8 ug/mL by Neutral red assay; format: cell-based; details: chlorocebus sabaeus
How it was run: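 VERO monkey kidney […] exposed to compounds alongside the antiparasitic assays, viability by Neutral Red uptake; highest concentration tested 23.8 μg/mL; IC50 computed from growth inhibition curve.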

[8] = target: T4, Cysteine protease (Leishmania donovani, UniProt Q95WR6); assay: as §3
T4 sequence (Q95WR6 whole entry): T3 sequence (whole entry)

| SMILES | IC50 [1] [µM] | IC50 [2] [µM] | EC50 [3] [µM] | EC50 [4] [µM] | Activity [5] | Activity [6] | Activity [7] | IC50 [6] [µM] | IC50 [8] [µM] |
| --- | --- | --- | --- | --- | --- | --- | --- | --- | --- |
| O=C(CSc1nnnn1-c1ccccc1)Nc1ccc(-n2cnnn2)cc1 | 7.5 | 5.4 | 62.7 | 50.1 | inactive | inactive | Non-toxic | – | – |
| C[C@@H]1CC[C@H]2[C@@H](C)C(=O)O[C@@H]3O[C@@]4(C)CC[C@@H]1[C@]32OO4 [ARTEMISININ] | – | – | 0.012 | 0.017 | – | – | – | – | – |
| Oc1ccc(Nc2nc(-c3cccnc3)cs2)cc1 | 22.5 | > 50 | 52 | 50.1 | inactive | – | Non-toxic | 11.5 | – |
| CC(C)CC(=O)N[C@H](C(=O)N[C@H](C(=O)N[C@@H](CC(C)C)[C@@H](O)CC(=O)N[C@@H](C)C(=O)N[C@@H](CC(C)C)[C@@H](O)CC(=O)O)C(C)C)C(C)C [PEPSTATIN] | – | – | – | – | – | – | – | – | 0.16 |
| C[C@@H]1[C@H](O)[C@@H](C)/C=C/C=C/C=C/C=C/C=C/C=C/C=C/[C@H](O[C@@H]2O[C@H](C)[C@@H](O)[C@H](N)[C@@H]2O)C[C@@H]2O[C@](O)(C[C@@H](O)C[C@@H](O)[C@H](O)CC[C@@H](O)C[C@@H](O)CC(=O)O[C@H]1C)C[C@H](O)[C@H]2C(=O)O [AMPHOTERICIN B] | – | – | – | – | – | – | – | 0.16 | – |
| CCCc1cc(O)nc(SCC(=O)Nc2ccccc2)n1 | – | – | > 78.4 | > 78.4 | inactive | inactive | – | – | – |
| O=C(CNC(=O)[C@@H]1COc2ccccc2O1)N/N=C/c1cccs1 | 26.6 | > 50 | 68.9 | 68.9 | inactive | inactive | Non-toxic | – | – |
| CCCS(=O)(=O)N1CCN(S(=O)(=O)c2ccc3ccccc3c2)CC1 | 12.4 | 29.6 | > 62.2 | > 62.2 | inactive | inactive | Non-toxic | – | – |
| CC(C)C[C@H](NC(=O)[C@H]1O[C@@H]1C(=O)O)C(=O)NCCCCN=C(N)N [E-64] | 0.015 | 0.035 | – | – | – | – | – | – | – |
| N#CCC(=O)N/N=C\c1ccc(OCC(=O)Nc2ccc(F)cc2)cc1 | 5.7 | > 50 | 59.3 | 67.2 | inactive | inactive | Non-toxic | – | – |
| CCCc1cc(=O)[nH]c(SCC(=O)Nc2ccccc2)n1 | 59.9 | > 50 | – | – | – | – | Non-toxic | – | – |
| O=C(O)c1ccccc1N/N=C/c1ccc(/C=N/Nc2ccccc2C(=O)O)cc1 | 1 | 4.9 | 34.8 | 41 | – | inactive | Non-toxic | – | 72 |
| O=C(CSc1ccc2ccccc2n1)N/N=C/c1ccc(O)cc1O | 63.4 | > 50 | 32.5 | 67.3 | inactive | inactive | Non-toxic | – | – |
| O=C(NCc1ccc(/C=c2/sc3n(c2=O)CCN=3)o1)C(=O)Nc1ccccc1 | 6.2 | 11.8 | > 60 | > 60 | inactive | inactive | Non-toxic | – | – |
| Oc1ccc(/C=N/c2ccc(/N=C/c3ccc(O)cc3O)c(Cl)c2)c(O)c1 | 2.1 | 7.5 | 12.3 | 20.9 | – | inactive | Non-toxic | – | 65.3 |
| CCN(CC)CCCC(C)Nc1ccnc2cc(Cl)ccc12 (stereo not drawn) [CHLOROQUINE] | – | – | 0.009 | 0.28 | – | – | – | – | – |
| O=C(N/N=C/c1ccccc1O)c1cccc(C(=O)N/N=C/c2ccccc2O)n1 | 7 | 10.5 | 3.7 | 6.2 | inactive | inactive | Non-toxic | – | – |
| O=C(CN1C(=O)/C(=N\NC(=O)c2ccncc2)c2ccccc21)Nc1ccccc1 | 40.9 | 62.2 | 56.3 | 59.6 | – | inactive | Non-toxic | – | 62.6 |
| Cc1cccc(NC(=O)CCC(=O)N/N=C/c2cc(Cl)ccc2O)c1 | 7.5 | 5.4 | 13.5 | 12.1 | inactive | inactive | Non-toxic | – | – |
| OC[C@H](O)/C=N/Nc1nc(Nc2ccccc2)nc(N2CCCCC2)n1 | 54.6 | > 50 | 4.8 | 5.3 | inactive | – | Non-toxic | 3.6 | – |
| N=C(N)c1ccc(OCCCCCOc2ccc(C(=N)N)cc2)cc1 [PENTAMIDINE] | – | – | – | – | – | – | – | 2 | – |
| OC[C@@H](O)/C=N/Nc1nc(Nc2ccccc2)nc(Nc2ccccc2)n1 | > 50 | > 50 | 2.5 | 3.3 | inactive | – | Non-toxic | 1.9 | – |
| CCOP(=O)(CC(=O)NNC(=O)Nc1cccc2ccccc12)OCC | 53.4 | > 50 | 52.7 | 40.9 | inactive | inactive | Non-toxic | – | – |
| O=C(N/N=C/c1ccc(/C=N/NC(=O)c2ccccc2O)cc1)c1ccccc1O | 2.2 | 27.8 | 31.1 | 34.8 | inactive | inactive | Non-toxic | – | – |
| Oc1ccc(/C=N/CC/N=C/c2ccc(O)cc2O)c(O)c1 | 20.8 | > 50 | 46.6 | 74.9 | inactive | inactive | Non-toxic | – | – |
| C/C(=N\NS(=O)(=O)c1ccc(C)cc1)c1c(O)c2ccccc2oc1=O | 3.9 | 13.9 | 63.9 | 63.9 | inactive | inactive | Non-toxic | – | – |
| COC(=O)c1ccccc1NC(=O)COC(=O)CSc1nc(C)cc(C)n1 | 6.2 | 12 | 61.1 | 61.1 | inactive | inactive | Non-toxic | – | – |
| O=C(Cc1nnc(NC(=O)c2ccccc2)s1)N/N=C\c1ccc(O)c(O)c1 | 31.1 | > 50 | > 59.9 | > 59.9 | inactive | inactive | Non-toxic | – | – |
| O=C(Nc1cccc(O)c1)c1cccc(S(=O)(=O)Nc2cccc(O)c2)c1 | > 50 | > 50 | 35.1 | 37.7 | inactive | – | Non-toxic | 0.3 | – |
